Data from ChEMBL document CHEMBL2169744, “Discovery and optimization of potent and selective imidazopyridine and imidazopyridazine mTOR inhibitors” (Bioorg Med Chem Lett, 2012).
Converted amounts (≈) assume the structure as drawn.

Tests used:
[1] = Half life in rat at 0.5 mg/kg, iv; assay type: ADME, organism-based; parameters: dose 0.5 mg/kg, route intravenous; settings: in vivo
[2] = Inhibition of mTORC1-mediated 4EBP1-phosphorylation in human U87 cells; assay type: cell-based, U-87MG ATCC
[3] = Solubility of the compound in simulated intestinal fluid; assay type: physicochemical
[4] = Volume of distribution at steady state in rat at 0.5 mg/kg, iv; assay type: ADME, organism-based; parameters: dose 0.5 mg/kg, route intravenous; settings: in vivo, read-out: Vdss
[5] = (§1) Clearance in rat at 0.5 mg/kg, iv; assay type: ADME, organism-based; parameters: dose 0.5 mg/kg, route intravenous; settings: in vivo
[6] = molecular target: Serine/threonine-protein kinase mTOR (Homo sapiens, UniProt P42345); test: Inhibition of mTOR by LanthaScreen assay
[7] = molecular target: Phosphatidylinositol 4,5-bisphosphate 3-kinase catalytic subunit alpha isoform (Homo sapiens, UniProt P42336); test: Inhibition of PI3Kalpha by AlphaScreen assay
Chain of Phosphatidylinositol 4,5-bisphosphate 3-kinase catalytic subunit alpha isoform (P42336 whole entry, canonical isoform): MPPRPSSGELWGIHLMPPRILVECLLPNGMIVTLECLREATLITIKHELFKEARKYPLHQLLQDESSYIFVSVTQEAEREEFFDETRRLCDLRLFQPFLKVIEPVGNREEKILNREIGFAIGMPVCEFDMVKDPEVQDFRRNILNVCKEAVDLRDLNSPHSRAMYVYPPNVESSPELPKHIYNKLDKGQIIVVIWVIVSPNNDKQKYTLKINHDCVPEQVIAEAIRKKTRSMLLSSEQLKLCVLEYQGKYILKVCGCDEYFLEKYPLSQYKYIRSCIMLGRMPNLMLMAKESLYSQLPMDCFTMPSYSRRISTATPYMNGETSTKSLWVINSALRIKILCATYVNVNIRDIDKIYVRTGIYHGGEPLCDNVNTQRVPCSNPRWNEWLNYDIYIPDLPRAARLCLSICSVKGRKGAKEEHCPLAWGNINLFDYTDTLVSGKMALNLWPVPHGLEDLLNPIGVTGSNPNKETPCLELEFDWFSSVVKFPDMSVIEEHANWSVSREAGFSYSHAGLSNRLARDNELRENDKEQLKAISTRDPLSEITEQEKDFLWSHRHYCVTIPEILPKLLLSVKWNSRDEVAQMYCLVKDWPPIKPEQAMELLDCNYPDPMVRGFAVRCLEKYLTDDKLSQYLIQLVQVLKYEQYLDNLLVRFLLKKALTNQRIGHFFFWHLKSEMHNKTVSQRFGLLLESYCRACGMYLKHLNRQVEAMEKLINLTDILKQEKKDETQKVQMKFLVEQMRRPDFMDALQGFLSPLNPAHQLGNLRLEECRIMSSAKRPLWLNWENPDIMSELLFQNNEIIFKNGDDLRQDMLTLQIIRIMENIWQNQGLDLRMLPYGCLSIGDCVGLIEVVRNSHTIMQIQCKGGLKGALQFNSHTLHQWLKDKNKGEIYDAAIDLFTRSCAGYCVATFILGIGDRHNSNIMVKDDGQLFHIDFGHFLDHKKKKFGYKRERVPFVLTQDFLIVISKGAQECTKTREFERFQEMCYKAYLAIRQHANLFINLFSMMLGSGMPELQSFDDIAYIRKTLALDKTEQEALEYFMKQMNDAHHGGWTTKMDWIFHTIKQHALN

[8] = Inhibition of mTORC2-mediated AKT Ser473-phosphorylation in human U87 cells; assay type: cell-based, U-87MG ATCC; settings: U-87 MG
Summary of the method: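 Cell assay in U87 cells measuring pAKT (S473), n ≥ 2.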

[9] = Clearance in rat at 1 mg/kg, iv; assay type: ADME, organism-based; parameters: dose 1 mg/kg, route intravenous; settings: in vivo
[10] = Oral bioavailability in rat at 5 mg/kg; assay type: ADME, organism-based; settings: in vivo
Summary of the method: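 Rat oral PK at 5.0 mpk in 1% Tween 80, 2% HPMC, 97% H2O, pH 2.2 (methanesulfonic acid).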

[11] = (§2) AUC in rat at 0.5 mg/kg, iv; assay type: ADME, organism-based, Plasma; parameters: dose 0.5 mg/kg, route intravenous; settings: plasma
[12] = Oral bioavailability in rat at 4 mg/kg; assay type: ADME, organism-based; settings: in vivo
[13] = Solubility of the compound in phosphate buffered saline; assay type: physicochemical
[14] = Inhibition of mTORC1-mediated pS6 Ser240/244-phosphorylation in human U87MG cells; assay type: cell-based, U-87MG ATCC; settings: U-87 MG
Summary of the method: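 Cell assay in U87MG cells measuring phosphorylation of the mTOR substrate S6 (S240/244), n ≥ 2.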

[15] = Solubility of the compound in 0.01 N HCl; assay type: physicochemical; settings: buffer
[16] = Apparent permeability from basal to apical side of pig LLC-PK1 cells; assay type: ADME, cell-based, Sus scrofa
[17] = Efflux ratio of apparent permeability from basal to apical to apical to basal side of pig LLC-PK1 cells; assay type: ADME, cell-based, Sus scrofa
[18] = Apparent permeability from apical to basal side of pig LLC-PK1 cells; assay type: ADME, cell-based, Sus scrofa
[19] = Oral bioavailability in rat at 1 mg/kg; assay type: ADME, organism-based; settings: in vivo
Rattus norvegicus [20] = test: as §2; assay type: ADME, organism-based, Plasma; parameters: dose 0.5 mg/kg, route intravenous; settings: in vivo
Rattus norvegicus [21] = test: as §1; assay type: ADME, organism-based; parameters: dose 0.5 mg/kg, route intravenous; settings: in vivo
[22] = Plasma protein binding in rat at 5 mg/kg, po; assay type: ADME, organism-based; parameters: dose 5 mg/kg, route oral; settings: read-out: PPB (converted)
Rattus norvegicus [23] = organism: Rattus norvegicus; test: Unbound clearance in rat; assay type: ADME, organism-based; settings: in vivo
[24] = Clearance in rat at 0.3 mg/kg, iv; assay type: ADME, organism-based; parameters: dose 0.3 mg/kg, route intravenous; settings: in vivo
Summary of the method: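 Rat IV pharmacokinetics at 0.3 mpk, formulation 100% DMSO.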

[25] = Oral bioavailability in rat at 2 mg/kg; assay type: ADME, organism-based; settings: in vivo
[26] = Homo sapiens, U-87 MG, read-out: IC50

Row | SMILES | half-life [1] [min] | IC50 [2, 26] [nM] | solubility [3] [µg/mL] | Vd [4] [L/kg] | clearance [5] [mL/min/kg] | IC50 [6] [nM] | IC50 [7] [nM] | IC50 [8] [nM] | clearance [9] [mL/min/kg] | further results
1 | COc1cnnc(Nc2cc(-c3c(Nc4cc[nH]n4)nc4cccnn34)nc(C)n2)c1 | 70.8 | 85 | 175 (≈ 421 µM) | 9.1 | 103 | 3 | 54 |  |  | 
2 | Cc1nc(Nc2cccnn2)cc(-c2c(Nc3ccn[nH]3)nc3cccnn23)n1 |  | 276 |  |  |  | 24 | 173 |  |  | 
3 | CC(=O)Nc1cc(-c2c(Nc3ccn(C)n3)nc3ccc(-c4cnco4)cn23)nc(C)n1 | 42 | 347 |  | 4.1 | 117 | 20 | 3170 |  |  | bioavailability [10]: 3%; AUC [11]: 0.2 µM·h
4 | Cc1nc(Nc2ccc(N3CCOCC3)nn2)cc(-c2c(Nc3ccn[nH]3)nc3cccnn23)n1 | 95.4 | 309 | 98 (≈ 208 µM) | 3.9 | 41.7 | 35 | 256 |  |  | bioavailability [12]: 7%
5 | Cc1nc(N)nc(-n2c(Nc3ccn[nH]3)nc3ccccc32)n1 |  |  | 8.4 (≈ 27.3 µM) |  |  | 23 |  |  |  | solubility [13]: 8.4 µg/mL (≈ 27.3 µM); IC50 [14]: 166 nM; solubility [15]: 3.7 µg/mL (≈ 12 µM); Papp B→A [16]: 35.4 ×10⁻⁶ cm/s; efflux ratio [17]: 1.7; Papp A→B [18]: 20.3 ×10⁻⁶ cm/s; bioavailability [19]: 6%
6 | Cc1nccc(-c2c(Nc3ccn[nH]3)nc3cccnn23)n1 | 13.8 | 2170 | 14 (≈ 47.9 µM) | 0.62 | 31.7 | 141 | 3020 |  |  | 
7 | CC(=O)Nc1cc(-c2c(Nc3ccn(C)n3)nc3cccnn23)nc(C)n1 | 23.4 | 1230 |  | 0.8 | 18.3 | 55 | 1660 |  |  | bioavailability [10]: 34%; AUC [11]: 1.3 µM·h; CL free (Rattus norvegicus [23]): 555 mL/min/kg; fraction unbound [22]: 0.033
8 | CC(=O)Nc1cc(-c2c(Nc3ccn(C)n3)nc3ccc(-c4cnn(C(C)C)c4)cn23)nc(C)n1 | 258 | 694 |  | 2.1 | 8.33 | 16 | > 125000 |  |  | bioavailability [10]: 8%; AUC [11]: 1.8 µM·h; fraction unbound [22]: 0.004
9 | CC(=O)Nc1cc(-c2c(Nc3ccn(C)n3)nc3ccccn23)nc(C)n1 | 39.6 | 940 |  | 0.6 | 10 | 67 | 4580 |  |  | bioavailability [10]: 4%; AUC [11]: 2.3 µM·h; CL free (Rattus norvegicus [23]): 180 mL/min/kg; fraction unbound [22]: 0.056
10 | Cc1nc(Nc2cnccn2)cc(-c2c(Nc3ccn[nH]3)nc3cccnn23)n1 | 25.2 | 66 |  | 2.5 | 96.7 | 6 | 122 |  |  | 
11 | Cc1nc(Nc2cnn(C3CCOC3)c2)cc(-c2c(Nc3ccn[nH]3)nc3cccnn23)n1 (stereo not drawn) | 21.6 | 146 | > 200 | 3.2 | 100 | 36 | 105 |  |  | 
12 | Cc1nc(Nc2cccnc2)cc(-c2c(Nc3ccn[nH]3)nc3cccnn23)n1 |  | 6390 | 1 (≈ 2.6 µM) |  |  | 147 | 1140 |  |  | 
13 | CC(=O)Nc1cc(-c2c(Nc3cc[nH]n3)nc3cccnn23)nc(C)n1 | 49.2 | 45 | 200 (≈ 572 µM) | 6.3 | 43.3 | 3 | 47 |  |  | bioavailability [10]: 46%; AUC [11]: 0.6 µM·h; fraction unbound [22]: 0.056
14 | CNc1cc(-c2c(Nc3cc[nH]n3)nc3cccnn23)nc(C)n1 | 15.6 | 706 | 7 (≈ 21.8 µM) | 1.3 | 80 | 63 | 1140 |  |  | bioavailability [10]: 29%

Further lines, with some results ahead:

Row | half-life [1] [min] | IC50 [2, 26] [nM] | solubility [3] [µg/mL] | Vd [4] [L/kg] | clearance [5] [mL/min/kg] | IC50 [6] [nM] | IC50 [7] [nM] | IC50 [8] [nM] | clearance [9] [mL/min/kg] | SMILES | further results
15 |  | 72 |  |  |  | 3 | 177 | 7 | 33.3 | Cc1cc(-c2ccc3nc(Nc4cc[nH]n4)c(-c4nc(C)nc(N)n4)n3c2)on1 | 
16 |  | 652 |  |  |  | 21 | 393 | 54 | 33.3 | Cc1nc(N)nc(-c2c(Nc3cc[nH]n3)nc3ccc(-c4ccccc4C)cn23)n1 | 
17 |  | 276 |  |  |  | 5 | 463 | 23 | 33.3 | Cc1nc(N)nc(-c2c(Nc3ccn[nH]3)nc3ccc(-c4cncn4C)cn23)n1 | 
18 |  | 510 |  |  |  | 39 | 268 | 138 | 33.3 | COc1ncccc1-c1ccc2nc(Nc3ccn[nH]3)c(-c3nc(C)nc(N)n3)n2c1 | 
19 | 168 | 230 |  | 1.7 |  | 15 | 4290 |  |  | CC(=O)Nc1cc(-c2c(Nc3ccn(C)n3)nc3ccc(-c4cccnc4C)cn23)nc(C)n1 | bioavailability [10]: 38%; AUC (Rattus norvegicus [20]): 7.6 µM·h; CL (Rattus norvegicus [21]): 10 mL/min/kg; fraction unbound [22]: 0.025
20 |  | 41 |  |  |  | 3 | 120 | 10 | 33.3 | Cc1nc(N)nc(-c2c(Nc3cc[nH]n3)nc3ccc(-c4cccnc4C)cn23)n1 | 
21 |  | 101 |  |  |  | 3 | 119 | 12 | 33.3 | Cc1nc(N)nc(-c2c(Nc3cc[nH]n3)nc3ccc(-c4cccnc4)cn23)n1 | 
22 | 31.2 | 60 |  | 1.2 | 38.3 | 9 | 112 |  |  | CC(=O)Nc1cc(-c2c(Nc3cc[nH]n3)nc3ccccn23)nc(C)n1 | AUC [11]: 0.6 µM·h
23 |  | 93 |  |  |  | 2 | 85 | 5 | 33.3 | Cc1nc(N)nc(-c2c(Nc3cc[nH]n3)nc3ccc(-c4cncnc4)cn23)n1 | 
24 |  | 222 |  |  |  | 4 | 239 | 23 | 33.3 | Cc1cc(-c2ccc3nc(Nc4cc[nH]n4)c(-c4nc(C)nc(N)n4)n3c2)ccn1 | 
25 |  | 326 |  |  |  | 6 | 306 | 26 | 33.3 | Cc1nc(N)nc(-c2c(Nc3cc[nH]n3)nc3ccc(-c4ccncc4)cn23)n1 | 
26 | 51 | 210 | 150 (≈ 488 µM) | 2 | 38.3 | 13 | 763 |  |  | Cc1nc(N)cc(-c2c(Nc3cc[nH]n3)nc3cccnn23)n1 | bioavailability [10]: 100%; AUC [11]: 1 µM·h; CL free (Rattus norvegicus [23]): 435 mL/min/kg; fraction unbound [22]: 0.088
27 | 15.6 |  | 1 (≈ 2.5 µM) | 1 | 41.7 | 76 | 635 |  |  | Cc1nc(N)nc(-c2c(Nc3ccn(C)n3)nc3ccc(-c4cncnc4)cn23)n1 | IC50 ([2]; u-87mg atcc): Not Active
28 |  | 57 |  |  |  | 3 | 68 | 6 | 33.3 | Cc1nc(N)nc(-c2c(Nc3ccn[nH]3)nc3ccc(-c4cncnc4C)cn23)n1 | 
29 |  | 49 |  |  |  | 2 | 73 | 13 | 33.3 | Cc1nc(N)nc(-c2c(Nc3cc[nH]n3)nc3ccc(-c4cnccc4C)cn23)n1 | 
30 |  | 67 |  |  |  | 15 | 648 | 64 | 33.3 | Cc1nc(N)nc(-c2c(Nc3cc[nH]n3)nc3ccc(-c4ccccc4F)cn23)n1 | 
31 |  | 115 |  |  |  |  | 96 | 29 | 33.3 | CC(=O)Nc1cccc(-c2ccc3nc(Nc4cc[nH]n4)c(-c4nc(C)nc(N)n4)n3c2)c1 | 
32 |  | 912 |  |  |  | 27 | 654 | 73 | 33.3 | Cc1nc(N)nc(-c2c(Nc3ccn[nH]3)nc3ccc(-c4cccc(F)c4)cn23)n1 | 
33 | 15 | 507 | 162 (≈ 529 µM) | 1.2 |  | 65 | 5840 |  |  | Cc1nc(N)cc(-c2c(Nc3cc[nH]n3)nc3ccccn23)n1 | clearance [24]: 68.3 mL/min/kg; CL free (Rattus norvegicus [23]): 515 mL/min/kg; bioavailability [25]: 2%
34 |  | 58 |  |  |  | 2 | 144 | 8 | 33.3 | Cc1nc(N)nc(-c2c(Nc3ccn[nH]3)nc3ccc(-c4cnn(C5CC5)c4)cn23)n1 | 
